Where two headings read alike, the source gives them in different places.
Tests used:
r(CCUG)12–MBNL1 complex = assay: TR-FRET assay measuring disruption of a preformed r; type: biochemical; conditions: read-out: IC50 for disrupting the r(CCUG)12–MBNL1 complex, in vitro
Procedure, shortened: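 5′-Biotinylated r(CCUG)12 was folded at 60 °C for 5 min in 20 mM HEPES pH 7.5 with KCl and NaCl. It was then brought into assay buffer with 2 mM MgCl2, 2 mM CaCl2, 5 mM DTT, 0.1% BSA and 0.5% Tween-20. MBNL1-His6 was added (final 60 nM protein, 80 nM RNA) for 15 min, then varying compound concentrations for 15 min. Streptavidin-XL665 (40 nM) and anti-His6-Tb (0.44 ng/μL) were added for 30 min at room temperature. The F545/F665 ratio, with excitation at 345 nm, was fitted to a Hill equation.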

[1] = test system: DM2 patient-derived fibroblasts; assay: Cell viability; type: cell-based; conditions: 5 μM, 48 h
Procedure, shortened: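 Cells were treated in 96-well plates for 48 h. CellTiter-Glo reagent was added, plates sat 10 min at room temperature, and luminescence was read. n = 6 replicates in one independent experiment.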

IR exon 11 splicing = type: cell-based; conditions: DM2 patient-derived fibroblasts; for rescue of IR exon 11 splicing (percent rescue): 1 μM
Procedure, shortened: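 DM2 patient-derived fibroblasts were treated at ~40% confluency in 6-well plates for 48 h. About 1 μg of total RNA was reverse transcribed. PCR ran 35 cycles (95/58/72 °C), and products were resolved on a 2% agarose gel, stained with ethidium bromide and quantified. Percent rescue = (untreated DM2 exclusion − treated exclusion)/(untreated DM2 exclusion − untreated WT exclusion) × 100.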

[2] = test system: RNA containing a single 2 × 2 CU/UC internal loop, r(5′-GACAGCCUGCUGUC-3′); assay: NMR spectroscopy; type: binding; conditions: for shifts of RNA H6 and H8 proton resonances in 1D NMR: RNA with one 2×2 CU/UC internal loop; for binding to the RNA by waterLOGSY spectra: positive phase signals in the presence of RNA, 20:1 compound:RNA
Procedure, shortened: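 1D spectra were run on 100 μM RNA in D2O with compound titrated at 0.5–2.0 molar ratios. WaterLOGSY used 300 μM compound alone or with 15 μM RNA in H2O/5% D2O, phased so non-binders give negative NOEs. All spectra at 25 °C.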

[3] = target: base-paired RNA that does not contain internal loops; assay: Microscale thermophoresis; type: binding; conditions: read-out: Kd for base pair control RNA; MST
Procedure, shortened: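 Cy5-labelled base-paired control RNA, GCG(CCUG)7(GCAG)5CGC, was used at 5 nM in 8 mM Na2HPO4 pH 7.0, 185 mM NaCl and 1 mM EDTA, folded at 60 °C for 5 min. It was mixed with 1:1 serial compound dilutions (0.05% Tween-20 final) and held 30 min at room temperature. MST settings: 80% power, 30 s laser-on. Kd came from a quadratic fit, averaged over two independent experiments.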

[4] = test system: r(CCUG)exp–MBNL1 nuclear foci; type: cell-based; conditions: 5 μM, DM2 patient-derived fibroblasts; untreated 7 ± 1
MAP4K4 exon 22a splicing = assay: MAP4K4 exon 22a splicing; type: cell-based; conditions: NOVA-dependent splicing event
CNBP intron 1 [5] = assay: CNBP intron 1 abundance by RT-qPCR in DM2 patient-derived fibroblasts; type: cell-based; conditions: doses of 5 and 1 μM
Procedure, shortened: (§1)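 DM2 patient-derived fibroblasts were grown in DMEM/high glucose with 20% FBS at 37 °C and 5% CO2. Cells in 6-well plates were treated in growth medium at 40% confluency for 48 h. About 1 μg of total RNA was reverse transcribed, then run in SYBR Green qPCR. Abundance was normalized to GAPDH across 2 independent experiments.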

CNBP mature mRNA = CNBP mature mRNA levels by RT-qPCR in DM2 patient-derived fibroblasts; type: cell-based
Procedure, shortened: as §1

CNBP intron 1 [6] = assay: CNBP intron 1 levels in wild-type fibroblasts; type: cell-based
Procedure, shortened: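 Wild-type donor fibroblasts (GM07492) were grown in MEM with 10% FBS and Glutagro at 37 °C and 5% CO2. Cells were treated at 40% confluency for 48 h. About 1 μg of total RNA was reverse transcribed and run in SYBR Green qPCR. Relative abundance was normalized to GAPDH.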

IR exon 11 inclusion = IR exon 11 inclusion in wild-type fibroblasts; type: cell-based
Procedure, shortened: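 Wild-type donor fibroblasts (GM07492) were grown in MEM with 10% FBS and treated at ~40% confluency for 48 h. About 1 μg of total RNA was reverse transcribed. PCR ran 35 cycles (95 °C 30 s, 58 °C 30 s, 72 °C 1 min). Products were separated on a 2% agarose gel, stained with ethidium bromide, and percent exon 11 exclusion was quantified by densitometry.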

Row | SMILES | IC50 (r(CCUG)12–MBNL1 complex) [µM] | shifts of RNA H6 and H8 proton resonances in 1D NMR [2] | binding to the RNA by waterLOGSY spectra [2] | further results
1 | Cc1ccc2nc(Nc3ccc4nc(NCCN(C)C)sc4c3)nc(NCCCO)c2c1 [compound 79, 3-((2-((2-((2-(dimethylamino)ethyl)amino)benzo[d]thiazol-6-yl)amino)-6-methylquinazolin-4-yl)amino)propan-1-ol] | < 5 | – | – | toxicity in DM2 patient-derived fibroblasts [1]: no toxicity; rescue of IR exon 11 splicing (IR exon 11 splicing; any concentration studied): did not significantly rescue splicing
2 | Cc1ccc2nc(Nc3ccc4nc(N5CCN(C)CC5)sc4c3)nc(NCCCO)c2c1 [compound 82, 3-((6-methyl-2-((2-(4-methylpiperazin-1-yl)benzo[d]thiazol-6-yl)amino)quinazolin-4-yl)amino)propan-1-ol] | < 5 | – | – | –
3 | CN(C)c1ccc(Nc2nc(NCCCO)c3ccccc3n2)cc1 [compound 4] | – | Significant shifts in resonances | bound to the RNA | –
4 | Cc1ccc2nc(Nc3ccc4nc(NC5CCN(Cc6ccccc6)CC5)sc4c3)nc(NCCCO)c2c1 [compound 71, 3-((2-((2-((1-benzylpiperidin-4-yl)amino)benzo[d]thiazol-6-yl)amino)-6-methylquinazolin-4-yl)amino)propan-1-ol] | < 5 | – | – | –
5 | Cc1ccc2nc(Nc3ccc4c(c3)OCCO4)nc(NCCCO)c2c1 [compound 58, 3-((2-((2,3-dihydrobenzo[b][1,4]dioxin-6-yl)amino)-6-methylquinazolin-4-yl)amino)propan-1-ol] | 12.7 ± 0.2 | – | – | –
6 | Cc1ccc2nc(Nc3ccc4nc(NCC(C)(C)O)sc4c3)nc(NCCCO)c2c1 [compound 78, 3-((2-((2-((2-hydroxy-2-methylpropyl)amino)benzo[d]thiazol-6-yl)amino)-6-methylquinazolin-4-yl)amino)propan-1-ol] | < 5 | – | – | toxicity in DM2 patient-derived fibroblasts [1]: no toxicity; rescue of IR exon 11 splicing (IR exon 11 splicing; 5 μM, 48 h): significantly improved IR splicing
7 | Cc1ccc2nc(Nc3ccc4nc(NCCN5CCOCC5)sc4c3)nc(NCCCO)c2c1 [compound 74, 3-((6-methyl-2-((2-((2-morpholinoethyl)amino)benzo[d]thiazol-6-yl)amino)quinazolin-4-yl)amino)propan-1-ol] | < 5 | – | – | –
8 | COc1ccc(Nc2nc(NCCCO)c3ccccc3n2)cc1 [compound 3] | – | Significant shifts in resonances | bound to the RNA | –
9 | CC(=O)Nc1ccc(Nc2nc(NCC3CCCO3)c3ccccc3n2)cc1 (centres unmarked) [compound 5] | – | Significant shifts in resonances | bound to the RNA | –
10 | Cc1ccc2nc(Nc3ccc4nc(C)sc4c3)nc(NCCCO)c2c1 [compound 63, 3-((6-methyl-2-((2-methylbenzo[d]thiazol-6-yl)amino)quinazolin-4-yl)amino)propan-1-ol] | 2.2 ± 0.5 | – | – | toxicity in DM2 patient-derived fibroblasts [1]: no toxicity; rescue of IR exon 11 splicing (percent rescue) (IR exon 11 splicing; 48 h): 33 ± 5%; rescue of IR exon 11 splicing (IR exon 11 splicing; 5 μM, 48 h): significantly improved IR splicing; Kd [3]: > 20 µM; number of r(CCUG)exp–MBNL1 nuclear foci per cell [4]: 5 ± 0.5; effect on MAP4K4 exon 22a splicing (MAP4K4 exon 22a splicing): did not affect; abundance of CNBP intron 1 (CNBP intron 1 [5]): significantly reduced; levels of CNBP mature mRNA (CNBP mature mRNA): did not affect; effects on CNBP intron 1 levels (CNBP intron 1 [6]): no effects were observed; effect on IR exon 11 inclusion (IR exon 11 inclusion): did not affect
11 | OCCCNc1nc(Nc2ccc3c(c2)OCCO3)nc2ccccc12 [compound 7, 3-((2-((2,3-dihydrobenzo[b][1,4]dioxin-6-yl)amino)quinazolin-4-yl)amino)propan-1-ol] | – | Significant shifts in resonances | bound to the RNA | rescue of IR exon 11 splicing (percent rescue) (IR exon 11 splicing; 48 h): 12 ± 5%
12 | Cc1ccc2nc(Nc3ccc4nc(N5CCOCC5)sc4c3)nc(NCCCO)c2c1 [compound 72, 3-((6-methyl-2-((2-morpholinobenzo[d]thiazol-6-yl)amino)quinazolin-4-yl)amino)propan-1-ol] | < 5 | – | – | –
13 | Cc1ccc2nc(Nc3ccc4nc(NCC(C)C)sc4c3)nc(NCCCO)c2c1 [compound 73, 3-((2-((2-(isobutylamino)benzo[d]thiazol-6-yl)amino)-6-methylquinazolin-4-yl)amino)propan-1-ol] | < 5 | – | – | –

From PMC8883746 (Journal of medicinal chemistry, 2021)
